According to ChEMBL document CHEMBL5316309, “Discovery of BAY-390, a Selective CNS Penetrant Chemical Probe as Transient Receptor Potential Ankyrin 1 (TRPA1) Antagonist” (J Med Chem, 2023):
pIC50: −log10 of the molar value. ≈ marks a conversion by molar mass, not a printed value. Calls of active or inactive are those of the source.

How the values were obtained:
[1] = target: T1, Transient receptor potential cation channel subfamily A member 1 (Homo sapiens, UniProt O75762); assay: Antagonist activity at human wildtype TRPA1 channel expressed in CHO-K1 cells tagged with GCaMP6 by measuring calcium flux measured after […] by FLIPR tetra analysis; format: cell-based
[2] = target: Transient receptor potential cation channel subfamily A member 1 (Rattus norvegicus, UniProt Q6RI86); assay: Antagonist activity at rat TRPA1 channel expressed in CHO-K1 cells tagged with GCaMP6 by measuring calcium flux measured after 10 mins by FLIPR tetra analysis; format: cell-based
[3] = Mutagenecity in Salmonella typhimurium by Ames test; format: toxicity; settings: salmonella sp.
[4] = Lipophilicity, logD of compound; format: physicochemical; settings: octanol/water
[5] = tested on: Rattus norvegicus; assay: Antiallodynic activity against spinal nerve ligation neuropathic pain Sprague-Dawley rat model assessed as paw withdrawal threshold administered at 30 mg/kg, po bid post SNL surgery; format: functional, organism-based; settings: time <= 10.0 day, TDE = time-dependent effect
In short: (§1)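 Male Sprague Dawley rats, 100–120 g, had spinal nerve ligation under isoflurane. Oral dosing b.i.d. on days 15–24 post surgery in DMSO/Solutol/water 10/40/50 at 5 mL/kg; gabapentin 30 mg/kg q.d. as control. Von Frey up-and-down thresholds, blinded, on both hind paws at day 11 (baseline) and days 15, 18, 21, 24, 2 h after morning dose. Kruskal–Wallis with Dunn versus vehicle.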

[6] = target: T1, Transient receptor potential cation channel subfamily A member 1; assay: Antagonist activity at human TRPA1 channel expressed in CHO-K1 cells tagged with GCaMP6 by measuring calcium flux measured after 10 mins by FLIPR tetra analysis; format: cell-based
[7] = tested on: Plasma; assay: Free plasma concentration in cinnamaldehyde induced nocifensive behaviour Sprague-Dawley rat treated with CFA for 24 hrs followed by compound addition at 30 mg/kg, po measured after 4.5 hrs; format: functional
In short: (§2)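 Unbound plasma level taken 4.5 h after oral dosing (3, 10, 30 mg/kg), given 24 h after intraplantar CFA in rats.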

[8] = tested on: Rattus norvegicus; assay: Anti-inflammatory activity in complete Freund's adjuvant induced mechanical hyperalgesia in Sprague-Dawley rat assessed as reduction of mechanical hyperalgesia treated with CFA for 24 hrs followed by compound addition at 30 mg/kg, po measured after 4 hrs by Dunnett's post hoc test; format: functional, organism-based
In short: (§3)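 Male Sprague Dawley rats, 175–200 g, given intraplantar CFA in one hind paw. Oral dose once 24 h later in 10% DMSO/40% Solutol/50% water. Paw withdrawal threshold to pressure measured blinded on CFA and contralateral paws before CFA, at 24 h (predrug) and 2 and 4 h postdose. Two-way repeated-measures ANOVA, then Dunnett versus vehicle.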

[9] = Metabolic stability in rat blood assessed as clearance; format: ADME, tissue-based
[10] = Unbound brain concentration in spinal nerve ligation neuropathic pain Sprague-Dawley rat model administered at 90 mg/kg, po bid for 10 days from day 15 to day 24 post SNL surgery measured after 2 to 8 hrs of last dose
[11] = Solubility of the compound in PBS buffer at pH 6.5; format: physicochemical
[12] = tested on: Plasma; assay: Unbound plasma concentration in spinal nerve ligation neuropathic pain Sprague-Dawley rat model administered at 90 mg/kg, po bid for 10 days from day 15 to day 24 post SNL surgery measured after […] of last dose; format: functional; settings: time 242.5 hrs
[13] = Fraction unbound in human; format: ADME
[14] = Fraction unbound in Sprague-Dawley rat; format: ADME
[15] = tested on: Plasma; assay: Free plasma concentration in cinnamaldehyde induced nocifensive behaviour Sprague-Dawley rat treated with CFA for 24 hrs followed by compound addition at 10 mg/kg, po measured after 4.5 hrs; format: functional; in short: as §2
[16] = tested on: Rattus norvegicus; assay: Protective activity in cinnamaldehyde induced nocifensive behaviour Sprague-Dawley rat model assessed as reduction in number of flinches treated with cinnamaldehyde followed compound addition at 3 to 30 mg/kg, po measured after 1 hr measured by Dunnert's post hoc test; format: functional, organism-based; settings: dose 3-30 mg/kg
In short: (§4)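 Male Sprague Dawley rats, 175–200 g, dosed orally in 10% DMSO/40% Solutol/50% water 1 h before intraplantar injection of 50 μL cinnamaldehyde at 5 mM. Flinch number and licking duration scored blinded for 5 min. One-way ANOVA with Dunnett versus vehicle.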

[17] = tested on: Rattus norvegicus; assay: Antiallodynic activity against spinal nerve ligation neuropathic pain Sprague-Dawley rat model assessed as reversal of mechanical allodynia administered at 90 mg/kg, po bid measured after 6 days post SNL surgery; format: functional, organism-based; settings: time 6.0 day
[18] = tested on: Plasma; assay: Free plasma concentration in cinnamaldehyde induced nocifensive behaviour Sprague-Dawley rat model at 10 mg/kg, po; format: functional; settings: time 1 hrs
In short: (§5)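 Free plasma level taken 1 h after oral dosing (3, 10, 30 mg/kg) in the rat intraplantar cinnamaldehyde nocifensive model.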

[19] = tested on: Rattus norvegicus; assay: Protective activity in cinnamaldehyde induced nocifensive behaviour Sprague-Dawley rat model assessed as reduction in paw licking treated with cinnamaldehyde followed compound addition at 3 to 30 mg/kg, po measured after 1 hr measured by Dunnert's post hoc test; format: functional, organism-based; settings: dose 3-30 mg/kg; in short: as §4
[20] = tested on: Rattus norvegicus; assay: Reversal of complete Freund's adjuvant induced mechanical hyperalgesia in Sprague-Dawley rat assessed as paw withdrawal threshold treated with CFA for 24 hrs followed by compound addition at 3 to 30 mg/kg, po measured after 2 to 4 hrs by Dunnett's post hoc test; format: functional, organism-based; settings: dose 3-30 mg/kg, time 2-4 hrs; in short: as §3
[21] = tested on: Plasma; assay: Free plasma concentration in cinnamaldehyde induced nocifensive behaviour Sprague-Dawley rat model treated with cinnamaldehyde followed compound addition at 3 to 30 mg/kg, po measured after 1 hr; format: functional; settings: dose 3-30 mg/kg; in short: as §5
[22] = Fraction unbound in mouse; format: ADME, organism-based; settings: in vivo
[23] = Metabolic stability in rat hepatocytes; format: ADME, cell-based, Hepatocyte
[24] = tested on: Plasma; assay: Free plasma concentration in cinnamaldehyde induced nocifensive behaviour Sprague-Dawley rat treated with CFA for 24 hrs followed by compound addition at 3 mg/kg, po measured after 4.5 hrs; format: functional; in short: as §2
[25] = tested on: Rattus norvegicus; assay: Anti-inflammatory activity in complete Freund's adjuvant induced mechanical hyperalgesia in Sprague-Dawley rat assessed as reduction of mechanical hyperalgesia treated with CFA for 24 hrs followed by compound addition at 10 to 30 mg/kg, po measured after 2 hrs by Dunnett's post hoc test; format: functional, organism-based; settings: dose 10-30 mg/kg; in short: as §3
[26] = Permeability form apical to basolateral side in human Caco2 cells; format: ADME, cell-based; settings: caco-2
[27] = tested on: Rattus norvegicus; assay: Antiallodynic activity against spinal nerve ligation neuropathic pain Sprague-Dawley rat model assessed as reversal of mechanical allodynia administered at 30 mg/kg, po bid for 10 days from day 15 to day 24 post SNL surgery; format: functional, organism-based; settings: time <= 10.0 day; in short: as §1
[28] = tested on: Plasma; assay: Free plasma concentration in cinnamaldehyde induced nocifensive behaviour Sprague-Dawley rat model treated at 3 to 30 mg/kg, po for 1 hr followed by cinnamaldehyde addition; format: functional; settings: dose 3-30 mg/kg; in short: as §5
[29] = Efflux ratio of permeability in human Caco2 cells; format: ADME, cell-based; settings: caco-2
[30] = Unbound brain concentration in spinal nerve ligation neuropathic pain Sprague-Dawley rat model administered at 30 mg/kg, po bid for 10 days from day 15 to day 24 post SNL surgery measured after 2 to 8 hrs of last dose
[31] = tested on: Plasma; assay: Unbound plasma concentration in spinal nerve ligation neuropathic pain Sprague-Dawley rat model administered at 30 mg/kg, po bid for 10 days from day 15 to day 24 post SNL surgery measured after […] of last dose; format: functional; settings: time 242.5 hrs
[32] = Fraction unbound in guniea pig; format: ADME, Cavia porcellus; settings: guinea pig

T1 sequence (O75762 whole entry): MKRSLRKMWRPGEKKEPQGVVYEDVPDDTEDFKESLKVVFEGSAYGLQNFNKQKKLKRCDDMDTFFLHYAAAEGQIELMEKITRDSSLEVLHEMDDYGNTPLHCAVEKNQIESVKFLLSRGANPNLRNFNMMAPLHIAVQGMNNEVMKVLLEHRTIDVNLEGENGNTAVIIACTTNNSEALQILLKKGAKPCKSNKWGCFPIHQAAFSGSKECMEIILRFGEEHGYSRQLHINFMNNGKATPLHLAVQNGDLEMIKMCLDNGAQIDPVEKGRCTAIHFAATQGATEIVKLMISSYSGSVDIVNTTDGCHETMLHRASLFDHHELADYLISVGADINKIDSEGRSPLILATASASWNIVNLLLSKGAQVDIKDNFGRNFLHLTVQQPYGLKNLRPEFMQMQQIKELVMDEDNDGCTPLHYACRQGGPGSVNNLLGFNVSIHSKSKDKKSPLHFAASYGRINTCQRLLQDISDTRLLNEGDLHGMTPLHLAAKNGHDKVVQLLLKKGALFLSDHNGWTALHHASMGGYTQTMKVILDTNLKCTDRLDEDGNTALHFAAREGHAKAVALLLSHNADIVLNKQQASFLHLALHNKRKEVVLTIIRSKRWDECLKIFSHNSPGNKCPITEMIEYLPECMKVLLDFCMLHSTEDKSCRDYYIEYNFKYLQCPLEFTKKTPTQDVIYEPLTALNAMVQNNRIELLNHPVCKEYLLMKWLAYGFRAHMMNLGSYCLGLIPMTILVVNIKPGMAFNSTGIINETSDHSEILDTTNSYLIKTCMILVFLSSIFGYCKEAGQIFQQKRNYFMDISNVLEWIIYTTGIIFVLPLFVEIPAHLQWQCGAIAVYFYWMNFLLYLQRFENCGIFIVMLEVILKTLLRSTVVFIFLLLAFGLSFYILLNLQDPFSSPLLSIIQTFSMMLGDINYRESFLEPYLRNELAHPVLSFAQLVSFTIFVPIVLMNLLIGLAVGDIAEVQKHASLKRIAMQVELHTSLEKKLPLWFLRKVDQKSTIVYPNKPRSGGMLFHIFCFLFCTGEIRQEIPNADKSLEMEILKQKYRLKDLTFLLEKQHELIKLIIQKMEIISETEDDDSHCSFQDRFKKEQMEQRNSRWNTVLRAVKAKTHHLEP
Transient receptor potential cation channel subfamily A member 1 (Rattus norvegicus, UniProt Q6RI86), sequence (Q6RI86 whole entry): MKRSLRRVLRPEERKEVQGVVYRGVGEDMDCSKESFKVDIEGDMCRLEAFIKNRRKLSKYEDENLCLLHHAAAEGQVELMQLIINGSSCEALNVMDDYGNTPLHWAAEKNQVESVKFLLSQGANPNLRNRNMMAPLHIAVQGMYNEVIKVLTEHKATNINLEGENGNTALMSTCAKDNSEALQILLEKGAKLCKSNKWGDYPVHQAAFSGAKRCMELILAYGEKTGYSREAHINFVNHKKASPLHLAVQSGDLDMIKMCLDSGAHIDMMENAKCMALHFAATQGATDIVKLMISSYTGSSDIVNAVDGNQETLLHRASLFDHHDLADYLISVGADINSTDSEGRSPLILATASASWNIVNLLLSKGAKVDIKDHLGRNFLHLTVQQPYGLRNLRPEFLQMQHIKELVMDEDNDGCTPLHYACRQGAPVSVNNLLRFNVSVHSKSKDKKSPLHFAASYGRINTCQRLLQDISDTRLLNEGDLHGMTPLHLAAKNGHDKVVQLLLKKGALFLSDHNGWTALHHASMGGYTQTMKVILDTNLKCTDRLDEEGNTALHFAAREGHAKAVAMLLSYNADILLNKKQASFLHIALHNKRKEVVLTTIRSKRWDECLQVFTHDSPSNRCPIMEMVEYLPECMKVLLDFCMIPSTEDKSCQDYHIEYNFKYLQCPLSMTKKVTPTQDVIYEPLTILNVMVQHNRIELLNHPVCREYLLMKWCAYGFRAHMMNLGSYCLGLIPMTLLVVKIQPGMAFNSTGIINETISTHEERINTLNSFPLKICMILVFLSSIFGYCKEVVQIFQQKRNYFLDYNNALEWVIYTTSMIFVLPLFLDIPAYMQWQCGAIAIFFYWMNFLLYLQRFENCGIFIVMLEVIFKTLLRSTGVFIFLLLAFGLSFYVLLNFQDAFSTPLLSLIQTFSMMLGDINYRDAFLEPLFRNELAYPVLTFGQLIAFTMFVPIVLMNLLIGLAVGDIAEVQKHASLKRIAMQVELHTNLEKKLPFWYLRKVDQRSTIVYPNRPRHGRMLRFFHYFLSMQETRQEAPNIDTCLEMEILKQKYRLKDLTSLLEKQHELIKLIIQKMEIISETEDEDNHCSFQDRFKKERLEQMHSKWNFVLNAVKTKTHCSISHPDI

Cc1cc2[nH]ncc2cc1-c1ccccc1C(F)(F)F
pIC50 [1]: 7.85

COCCCOc1cccc([C@H]2NC(=S)Nc3c2oc2ncccc32)c1
pIC50 [1]: 7.17

Cn1c(=O)c2c(CC(=O)Nc3nc(-c4ccc(F)c(C(F)(F)F)c4F)cs3)csc2n(C)c1=O
pIC50 [1]: 5.17

O[C@]1(C(F)(F)F)CCCC[C@H]1Cc1ccc(Cl)cn1
pIC50 [2]: < 4.60

N#Cc1ccc(N[C@@H]2CCCC[C@]2(O)C(F)(F)F)cc1
Activity [3]: Non-Toxic
pIC50 [2]: 5.89

O[C@]1(C(F)(F)F)CCCC[C@H]1Nc1ccc(Cl)cc1
Activity [3]: Toxic
pIC50 [2]: 6.93

O=C1c2ccc(F)cc2CN1[C@@H]1CCCC[C@]1(O)C(F)(F)F
logD [4]: 2.6

CN(c1ccc(F)cc1)[C@@H]1CCCC[C@]1(O)C(F)(F)F
pIC50 [2]: 4.68
logD [4]: 3.9

CN([C@@H]1CCCC[C@]1(O)C(F)(F)F)S(=O)(=O)c1ccc(F)cc1
pIC50 [2]: 4.80
logD [4]: 3.1

O=C(N[C@@H]1CCCC[C@]1(O)C(F)(F)F)c1ccc(F)cc1
pIC50 [2]: 4.82

C#CC(CC)(CC)NC(=O)c1cccnc1NC1CC(F)(F)C1
pIC50 [1]: 9.00

N#Cc1cc(C[C@@H]2CCCC[C@]2(O)C(F)(F)F)cs1
pIC50 [2]: 6.21
logD [4]: 3.2

O[C@]1(C(F)(F)F)CCCC[C@H]1Nc1cccc(F)c1
Activity [3]: Non-Toxic
pIC50 [2]: 6.02

O[C@]1(C(F)(F)F)CCCC[C@H]1N1CCc2cc(F)ccc21
pIC50 [2]: 5.00
logD [4]: 3.9

O[C@]1(C(F)(F)F)CCCC[C@H]1Nc1ccc(Cl)c(F)c1
Activity [3]: Non-Toxic
pIC50 [2]: 6.70

O[C@]1(C(F)(F)F)CCCC[C@H]1Nc1ccc(F)cn1
Activity [3]: Non-Toxic
pIC50 [2]: 5.20

O[C@]1(C(F)(F)F)CCCC[C@H]1Nc1ccc(Cl)c(Cl)c1
Activity [3]: Non-Toxic
pIC50 [2]: 6.19
logD [4]: 3.8

O[C@]1(C(F)(F)F)CCCC[C@H]1Nc1ccc(F)c(Cl)c1
Activity [3]: Non-Toxic
pIC50 [2]: 6.17
logD [4]: 3.4

O[C@]1(C(F)(F)F)CCCC[C@H]1Cc1ccncc1
pIC50 [2]: 5.28

O[C@]1(C(F)(F)F)CCCC[C@H]1Cc1cncc(Cl)c1
pIC50 [2]: < 4.60

O[C@]1(C(F)(F)F)CCCC[C@H]1Cc1csc(Cl)c1
pIC50 [2]: 6.89
logD [4]: 4.3

O[C@@]1(C(F)(F)F)CCCC[C@@H]1Cc1ccc(F)cc1
logD [4]: 3.8

C[C@@H](C(=O)Nc1ccnc(-c2cnc(N3CCC[C@H]3C(F)(F)F)nc2)n1)n1cnc2c1c(=O)n(C)c(=O)n2C
pIC50 [1]: 7.19

O[C@]1(C(F)(F)F)CCCC[C@H]1Oc1ccc(F)cc1
pIC50 [2]: 6.92
logD [4]: 3.5

O[C@]1(C(F)(F)F)CCCC[C@H]1Cc1ccc(Cl)nc1
pIC50 [2]: 5.62
logD [4]: 3

O[C@]1(C(F)(F)F)CCCC[C@H]1Cc1ncc(Cl)s1
pIC50 [2]: 5.92

NCC1(CC(=O)O)CCCCC1
Activity [5]: Tde

CC1(C)CCCC(O)(C(F)(F)F)C1Cc1cccc(C#N)c1 (mixture of isomers)
pIC50 [2]: 4.89
pIC50 [6]: 5.26

CC1(C)CCCC(O)(C(F)(F)F)C1Cc1cccc(F)c1 (mixture of isomers)
pIC50 [2]: 5.42
pIC50 [6]: 6.12

Cc1ccc(CC2C(C)(C)CCCC2(O)C(F)(F)F)cc1 (mixture of isomers)
pIC50 [2]: < 4.90
pIC50 [6]: 5.90

CC1(C)CCCC(O)(C(F)(F)F)C1Cc1ccc(Cl)cc1 (mixture of isomers)
pIC50 [2]: 4.94
pIC50 [6]: 6.47

CC1(C)CCCC(O)(C(F)(F)F)C1Cc1ccc(C#N)cc1 (mixture of isomers)
pIC50 [2]: 5.12
pIC50 [6]: 6.41

CC1(C)CCCC(O)(C(F)(F)F)C1Cc1ccc(F)cc1F (mixture of isomers)
pIC50 [2]: < 5.00
pIC50 [6]: 6.00

COc1ccc(CC2C(C)(C)CCCC2(O)C(F)(F)F)cc1 (mixture of isomers)
pIC50 [2]: < 4.90
pIC50 [6]: < 4.90

COCCN(c1ccc(F)cc1)[C@@H]1CCCC[C@]1(O)C(F)(F)F (racemic)
pIC50 [2]: 5.42
logD [4]: 3.8

O[C@]1(C(F)(F)F)CCCC[C@H]1Nc1ccccc1 (racemic)
pIC50 [2]: 5.64

N#Cc1ccc(NC2CCCCC2(O)C(F)(F)F)cc1C(F)(F)F (racemic)
Activity [3]: Non-Toxic
pIC50 [2]: < 4.60
pIC50 [6]: 4.72

OC(F)(F)[C@@]1(O)CCCC[C@H]1Cc1c[nH]c2ccccc12 (racemic)
logD [4]: 3.3

O[C@]1(C(F)(F)F)CCCC[C@H]1Nc1ccc(F)cc1 [BAY-390]
Activity [3]: Non-Toxic
Cp(f) [7]: 103 nM
pIC50 [1]: 7.46
Activity [8]: Active
CL [9]: 40 mL/min/kg
unbound brain concentration [10]: 61 nM
solubility [11]: 56 µg/mL (≈ 202 µM)
Cp(f) [12]: 201 nM
fraction unbound [13]: 0.12
fraction unbound [14]: 0.06
Cp(f) [15]: 10 nM
Activity [16]: Active
Activity [17]: Active
Cp(f) [18]: 35 nM
Activity [19]: Active
Activity [20]: Active
Cp(f) [21]: 10 nM
fraction unbound [22]: 0.081
Stability [23]: Stable
Cp(f) [24]: 7 nM
Activity [25]: Active
permeability [26]: 29.3 ×10⁻⁶ cm/s
Activity [27]: inactive
Cp(f) [28]: 115 nM
Ratio [29]: 0.6
logD [4]: 3
unbound brain concentration [30]: 33 nM
Cp(f) [31]: 115 nM
fraction unbound [32]: 0.097

COc1cc(N[C@@H]2CCCC[C@]2(O)C(F)(F)F)ccc1F [BAY-9897]
Activity [3]: Non-Toxic
pIC50 [2]: < 4.60
pIC50 [6]: < 4.60
